Compound activity (PubChem BioAssay)
Most compounds without a hit are left out; they make up all but 1.9% or so of the library.
HDAC3 inhib: HDAC3 deacetylase inhibitors, primary screen, biochemical, fluorescence, cell-free homogeneous; Histone deacetylase 3 (Homo sapiens), O15379; recombinant HDAC3, fluorogenic peptide/trypsin coupled; inhibition, % at 8.3 µM; 320,000 tested, 0.15% active; AID 2718, 2010; in the data active means inhibition above about 26%, passing the limit was not always enough; inconclusive means no clear call, values can overlap the other calls
Target sequence (O15379 whole entry, looked up): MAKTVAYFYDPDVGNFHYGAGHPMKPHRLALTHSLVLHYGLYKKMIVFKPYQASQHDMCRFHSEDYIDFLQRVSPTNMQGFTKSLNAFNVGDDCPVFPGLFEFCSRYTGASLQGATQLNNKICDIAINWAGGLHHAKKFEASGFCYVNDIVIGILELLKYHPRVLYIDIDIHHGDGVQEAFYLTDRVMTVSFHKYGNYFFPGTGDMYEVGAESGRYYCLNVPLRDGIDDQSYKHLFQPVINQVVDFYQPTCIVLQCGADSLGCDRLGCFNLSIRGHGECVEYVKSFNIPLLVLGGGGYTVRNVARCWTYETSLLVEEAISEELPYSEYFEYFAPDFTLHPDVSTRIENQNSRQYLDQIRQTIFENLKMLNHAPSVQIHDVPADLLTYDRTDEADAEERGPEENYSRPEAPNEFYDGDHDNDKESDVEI
LANA-H2B inh: blockers of LANA interaction with H2A/H2B – biochemical, FP readout, HTS, primary screen; Protein LANA1 (Human herpesvirus 8 type P (isolate GK18)), Q9QR71; cell-free LANA-H2A/H2B peptide, fluorescence polarization; inhibition, % (test concentration not listed); 320,000 tested, 0.6% active; AID 2629, 2010; in the data active means inhibition mostly above about 10%, no sharp cut-off; inactive means mostly below about 6.7%
CaV13 ICDI inh: Disruptors of the CACNA1D IQ motif to Ca2+-dependent inactivation inhibitor domain association, primary screening, Förster resonance energy transfer in intact living …; HEK cells, CFP/YFP FRET ICDI-IQ, plate reader, 10 min; percent FRET-ratio fall versus neutral wells; inhibition, % at 12.3 µM; 340,000 tested, 0.098% active; AID 743397;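 active means mean replicate inhibition of at least 30% and at least 1% of replicates passing that level; inconclusive means only one of the two criteria is met; inactive means neither criterion is met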;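 further: 0% = median of the neutral control wells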
Runt-SMMHC FRET: inhibitors of RUNX1 Runt–CBFb-SMMHC binding, primary screen, biochemical, FRET, Cerulean-Runt, Venus-CBFb-SMMHC, uHTS. Runt-related transcription factor 1 (Homo sapiens) + Core-binding factor subunit beta …. Cerulean-Runt/Venus-CBFb-SMMHC FRET ratio 530/480, 1 h. inhibition, % at 20 µM. 220,000 tested, 0.74% active. AID 1434, 2008;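 active means mean inhibition across duplicate retests at 20 µM reaching about 50%, limit read from the data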;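 further: 0% = DMSO wells and 100% = wells with excess untagged CBFb-SMMHC; inhibitors lower the FRET ratio by blocking Runt binding to CBFb-SMMHC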
Runt-CBFb FRET: inhibitors of RUNX1 Runt–CBFb binding, primary screen, biochemical, FRET, Cerulean-Runt, Venus-CBFb, uHTS; Runt-related transcription factor 1 (Homo sapiens) + Core-binding factor subunit beta …; Cerulean-Runt/Venus-CBFb FRET ratio 530/480, 1 h; inhibition, % at 20 µM; 220,000 tested, 0.46% active; AID 1496, 2009;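 active means inhibition over about 50% at 20 µM in the single-dose screen, limit read from the data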;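 further: 0% = DMSO wells and 100% = excess unlabeled CBFb competitor control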
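Reagent – Venus-CBFb binding partner, 100 nM · Assay system – Cerulean-tagged RUNX1 Runt domain (FRET donor) fusion protein · Input – 100 nM per protein · Incubation – two 1 h room-temperature incubations shielded from light · Measured by – FRET fluorescence · Medium – Tris buffer pH 7.5 with salts and BSA · Benchmarks – unlabeled CBFb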
RanGTP-Impb inh: inhibitors of RanGTP-importin-beta interaction, primary screen, biochemical, FRET, CFP-Ran, YFP-importin-beta, homogeneous; Ran GTPase (GTP-bound) - importin-beta complex; cell-free CFP-Ran/YFP-importin-beta FRET ratio; inhibition, % (test concentration not listed); 300,000 tested, 1.1% active; AID 2216, 2009;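 active means more than half of the replicate wells show a fall in the fluorescence ratio signal beyond about 16%, limit read from the data, passing the limit was not always enough; inconclusive means exactly half of the replicate wells pass the set limit; inactive means fewer than half of replicates pass the limit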;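 further: 0% = DMSO wells and 100% = Ran loaded with GDP instead of GTP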
* hit, by the source's call; ? = inconclusive; . = no result given; + = active, no number; ! = a repeat was not active.

SMILES | HDAC3 inhib | LANA-H2B inh | CaV13 ICDI inh | Runt-SMMHC FRET | Runt-CBFb FRET | RanGTP-Impb inh
Cc1ccc(S(=O)(=O)NC(=O)COc2ccccc2C(N)=O)cc1 | 1 | 2 | -9 | -4 | 2 | 28*
Cc1ccc(S(=O)(=O)N2CCN(C3CC(=O)N(c4ccc(F)cc4)C3=O)CC2)cc1C (stereo not given) | -2 | 0 | -6 | . | . | .
CSCCC(NC(=O)c1ccccc1)C(=O)NC1CCCC1 (stereo not given) | -4 | -3 | -8 | -3 | 1 | 5
O=C(CSc1nc2ccccc2c(=O)n1Cc1ccc(C(=O)NC2CC2)cc1)NCc1ccco1 | -2 | 0 | -6 | 1 | -2 | 3
CC(C)(C)c1ccc(C(=O)N2CCC(NC(=O)c3ccccc3)CC2)cc1 | -2 | -1 | -18 | . | . | 4
CCN1CCN(S(=O)(=O)c2ccc(S(=O)(=O)NC3CC3)cc2)CC1 | -4 | -4 | -5 | . | . | 1
COC(=O)c1[nH]c(=O)c2ccccc2c1O | -4 | 23* | . | -4 | -1 | 9
CN1CC=C2C(C#N)=C(N)C(C#N)(C#N)C(Cc3ccccc3)C2C1 (stereo not given) | -11 | 1 | 2 | 78* | 110* | 100*
O=C1c2cccc3c([N+](=O)[O-])ccc(c23)C(=O)N1c1ccccn1 | 11 | -7 | -16 | -50 | -17 | -20
CC1C2CC(C(CN(C)C)/C2=N/O)C1(C)C (stereo not given) | 2 | 66* | -5 | -2 | 1 | -2
Cc1ccc2nc(NCc3ccccc3)[nH]c2c1 | -1 | 0 | -5 | 1 | -3 | 0
CCC(C)Sc1ccc(-c2nc3cnccn3c2NC2CCCCC2)cc1 (stereo not given) | 3 | 1 | -17 | . | . | 30*
Cc1cc(C)c(NC(=S)N(CCN(C)C)Cc2cccs2)c(C)c1 | 7 | -13 | 0 | -8 | -1 | -2
O=C(O)c1ccccc1-c1nc2ccccc2c(=O)[nH]1 | -3 | -1 | -5 | 0 | 0 | 25*
CCOC(=O)c1cc(C#N)c(SCC(=O)c2cc(C#N)c(SC)nc2C)nc1C | -8 | -1 | -13 | 41 | -10 | 20*
CCn1nc(NC(=O)c2ccncc2)c2cc3ccc(C)cc3nc21 | -12 | -2 | -7 | 8 | 8 | 24*
CCOC(=O)CSc1nnc(-c2cc(OC)c(OC)c(OC)c2)o1 | 2 | 0 | 3 | -1 | 0 | 3
COc1cccc(C(C(=O)NC2CCCCC2)N(C(=O)c2csnn2)C2CC2)c1 (stereo not given) | 1 | 13* | -4 | . | . | 1
CCCn1c(=O)c2c(nc3n2CC(C)CN3Cc2ccccc2)n(C)c1=O (stereo not given) | 4 | 0 | -6 | . | . | 2
Cc1cc(-c2csc(N)n2)c(C)n1CCC(C)C | -6 | 14* | . | -10 | 2 | 4
CC(=O)Nc1nn(C)c2nc3cc(C)ccc3cc12 | -7 | 3 | 0 | -8 | -2 | 9
C=CCN1C(=O)C2(OCCCO2)c2cccc(C)c21 | 0 | -6 | -3 | . | . | 0
CC[C@@](C)(NS(=O)(=O)OCC(Cl)(Cl)Cl)c1ccccc1 | 1 | -2 | -7 | . | . | 1
O=C(Nc1ccc2c(c1)OCO2)c1cc(C2CCCCN2C(=O)c2ccc3ccccc3c2)on1 (stereo not given) | . | . | -9 | . | . | .
COc1ccc(NC(=O)NS(=O)(=O)c2ccc(C)cc2)cn1 | 1 | 68* | -6 | . | . | -8
SMILES | HDAC3 inhib | LANA-H2B inh | CaV13 ICDI inh | Runt-SMMHC FRET | Runt-CBFb FRET | RanGTP-Impb inh
COc1cc(C2C(C#N)=C(N)OC3=C2C(=O)CC(C)(C)C3)c([N+](=O)[O-])cc1OC (stereo not given) | 11 | 3 | -4 | -45 | . | -14
Cc1cc(C)n(CCC(=O)N/N=C/c2c(O)ccc3ccccc23)n1 | . | -1 | -3 | 45 | 29 | 36*
CCC(C)[C@H](NC(=O)NCCC1=CCCCC1)C(=O)O (stereo not given in full) | -12 | 35* | -18 | -2 | -1 | 2
NS(=O)(=O)c1ccc(N/N=C/c2ccc(O)cc2O)c([N+](=O)[O-])c1 | -1 | -3 | -7 | 0 | -1 | ?
Cc1onc(-c2ccccc2)c1C(=O)Nc1sc2c(c1C#N)CCC2 | . | . | -4 | 7 | 9 | 46*
CCCCCCOc1ccc(/C=c2\s/c(=C(/C#N)C(=O)NCc3ccco3)n(-c3ccccc3)c2=O)cc1 | 4 | -4 | -4 | 8 | -250 | 27*
Cc1ccsc1C(=O)Nc1nc2ccccc2[nH]1 | 4 | 2 | -2 | 2 | -1 | 0
Cc1ccc(C)c(OCCC(=O)OCC(=O)N2c3ccccc3NC(=O)C2(C)C)c1 | 6 | 12* | -5 | . | . | .
O=C(N/N=C/c1ccccc1[N+](=O)[O-])c1ccc2nc[nH]c2c1 | 96* | 4 | 2 | -1 | 0 | -1
O=C(Nc1ccc(N2CCOCC2)c(F)c1)c1cccs1 | -4 | -1 | . | . | . | 16*
O=C1NC(Cc2ccc(O)cc2)c2nc3cc(F)ccc3c(=O)n2-c2cc(Cl)ccc21 (stereo not given) | 1 | 1 | -6 | . | . | .
COCCn1c(=N)c(C(=O)NCCc2ccc(OC)cc2)cc2c(=O)n3cccc(C)c3nc21 | 3 | 0 | -2 | 114* | 108* | 78*
CC1=C(n2nnc3ccccc32)C(c2ccccc2)C(C#N)=C(N)O1 (stereo not given) | 3 | -1 | . | 1 | 5 | 3
CCOC(=O)N1CCC(Nc2nc3ccccc3nc2NS(=O)(=O)c2ccc(Cl)cc2)CC1 | 9 | 0 | -5 | 34 | 11 | 19*
CCOc1ccc(CC(=O)Nc2nccs2)cc1OCC | 2 | 21* | -2 | 3 | 1 | -2
O=C(NC(c1ccc(F)cc1)c1ccc2ccccc2n1)C1CCN(Cc2cccc(C(F)(F)F)c2)CC1 (stereo not given) | . | . | -5 | . | . | .
CCC(=O)Nc1ccc(NC(=O)c2cccc3ccccc23)cc1 | -3 | -1 | -6 | . | . | 4
O=C(NNC1=NCCN1Cc1ccccc1)c1cccc(C(F)(F)F)c1 | 1 | 3 | -5 | 1 | 1 | 5
